# Assay results pooled from the literature.
# Protocols differ between the studies behind these lines.
# Target: Protein-tyrosine kinase 6 (PTK6, Homo sapiens, UniProt Q13882)
SMILES,read-out,action,technique,tested at,endpoint,value
CCCOc1ccc(OC)c(F)c1C(=O)c1ccc(C(=O)N[C@@H]2CNC[C@H]2NC(=O)c2ccc3[nH]ncc3c2)cc1,enzyme activity,inhibitor,,10 µM,remaining activity,97%
CCN(CC)c1ccc(C2=NNC(=O)CC2C)cc1[N+](=O)[O-] (stereo not drawn),enzyme activity,inhibitor,,10 µM,remaining activity,105%
O=C(Nc1cnn(-c2csc(C(=O)NC3COC3)c2)c1)Nc1c(F)cccc1Cl,enzyme activity,inhibitor,,5 µM,remaining activity,85.7%
CCN(CC)CCNC(=O)c1c(C)[nH]c(/C=C2\C(=O)Nc3ccc(F)cc32)c1C,enzyme activity,inhibitor,,10 µM,inhibition,74%
CC(C)(C)c1nc2c(s1)c1nc(N)ncc1c1ccc(NS(=O)(=O)c3c(F)cccc3F)c(F)c12,enzyme activity,inhibitor,radiometric,1 µM,remaining activity,104%
COc1ccc2c(O[C@@H]3C[C@H]4C(=O)N[C@]5(C(=O)O)CC5/C=C\CCCCC[C@H](NC(=O)OC5CCCC5)C(=O)N4C3)cc(-c3csc(NC(=O)C(C)C)n3)nc2c1C (stereo partly drawn),cell-free assay,,competition with immobilised ligand,1 µM,remaining binding,97%
Cc1ccc(NC(=O)c2ccc(C)c(C(F)(F)F)c2)cc1C#Cc1nn(C2CCC(O)CC2)c2ncnc(N)c12 (stereo not drawn),cell-free assay,,,10 µM,remaining signal,-1%
N#CCCc1ccc2c(c1)-c1[nH]c3ccc([N+](=O)[O-])cc3c1CC(=O)N2,cell-free assay,,,0.5 µM,remaining signal,94.6%
FC(F)(F)Oc1cccc(-c2cnc3ccc(-c4ccncc4)nn23)c1,enzyme activity,inhibitor,radiometric,5 µM,activity vs control,70%
COc1cc(Cl)c(C(=O)N[C@@H](CN[C@H]2CC[C@@H](N)CC2)Cc2ccc(C#N)cc2)cc1-c1ccc(CN[C@H](C)c2ccc(C)cc2)o1,enzyme activity,inhibitor,,1 µM,remaining activity,98%
COc1cc2nccc(Oc3ccc(NC(=O)c4c5n(n(-c6ccc(F)cc6)c4=O)CCCC5)cc3)c2cc1OC,enzyme activity,inhibitor,,0.1 µM,inhibition,37%
O=C(NS(=O)(=O)c1ccc(NCC2CCOCC2)c([N+](=O)[O-])c1)c1ccc(N2CCN(Cc3ccc(C(F)(F)F)cc3-c3ccc(Cl)cc3)CC2)cc1Oc1cnc2[nH]ccc2c1,cell-free assay,,competition with immobilised ligand,1 µM,remaining binding,100%
Cc1sc(C(=O)NC2COC2)cc1-n1cc(NC(=O)Nc2c(F)cccc2Cl)cn1,enzyme activity,inhibitor,,10 µM,remaining activity,78.9%
CS(=O)(=O)CCNCc1ccc(-c2ccc3ncnc(Nc4ccc(OCc5cccc(F)c5)c(Cl)c4)c3c2)o1,cell-free assay,,,0.5 µM,remaining signal,103%
COc1cc2ncnc(Nc3ccc(Oc4ccccc4)c(C)c3C)c2cc1OC,enzyme activity,inhibitor,,1 µM,inhibition,93%
CCC(=O)N[C@H]1CC[C@@H](C(=O)N(C)c2ccc(-c3nc4ccccc4o3)cc2)C1,cell-free assay,,competition with immobilised ligand,1 µM,remaining binding,100%
COc1cc(Nc2cnc(C#N)c(O[C@H](C)CN(C)C)n2)ncc1-c1cnn(C)c1,enzyme activity,inhibitor,radiometric,1 µM,remaining activity,98%
O=C(O)[C@@H]1[C@@H](Cn2nnc3ccccc3c2=O)CC[C@H]1C(=O)c1ccc(OCCC2CCOCC2)cc1,cell-free assay,,competition with immobilised ligand,1 µM,remaining binding,99%
Cc1cc(NC(=O)c2cccc3cc(-c4cccc5[nH]nc(N)c45)ccc23)ccc1F,enzyme activity,inhibitor,,0.1 µM,activity vs control,97%
NS(=O)(=O)c1cc(NC(=O)C2(c3ccccc3Cl)CC2)ccc1Oc1cccc(Cl)c1,cell-free assay,,competition with immobilised ligand,1 µM,remaining binding,99%
CC(C)(O)[C@H]1CC[C@H](Nc2ccc3ncc(-c4cccc(C(F)(F)F)c4)n3n2)CC1,enzyme activity,inhibitor,,1 µM,remaining activity,50.4%
Cc1nc(Cc2cccc(C(F)(F)F)c2)sc1-c1ccc(C(N)=O)nc1,cell-free assay,,competition with immobilised ligand,1 µM,remaining binding,100%
CNC(=O)c1cc(Oc2ccc(NC(=O)Nc3ccc(Cl)c(C(F)(F)F)c3)cc2)ccn1,enzyme activity,inhibitor,,0.3 µM,inhibition,-3%
O=C(N1CCS(=O)(=O)CC1)N1C[C@H](c2ccc(OC(F)(F)F)cc2)C[C@H](c2nc(C3CC3)no2)C1,cell-free assay,,competition with immobilised ligand,1 µM,remaining binding,100%
CN(C)C1CCN(CC#Cc2nn(C3CCCC3)c3nc(NCc4ccccc4)ncc23)C1 (stereo not drawn),enzyme activity,inhibitor,FRET,1 µM,inhibition,1%
Cc1ccc(Nc2nccc(N(C)c3ccc4c(C)n(C)nc4c3)n2)cc1S(N)(=O)=O,enzyme activity,inhibitor,,10 µM,inhibition,88%
CC(=O)N1CCC(c2ccc(C(=O)NC3=NCCN3)cc2C(F)(F)F)CC1,cell-free assay,,competition with immobilised ligand,1 µM,remaining binding,88%
